# A selection: hits, their analogues and other compounds. The true share with any hit is near 4.4%.
# HSF1 activator = HSF-1 activators, primary screen, NIH3T3-HGL cells, MG132 stress, luminescence, single point; hit rate 1.7% among 300,000; NIH3T3-HGL HSF-1 luciferase reporter, 8 h; 100% = twice DMSO control signal; activation, % at 9 µM;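 active means mean replicate activation of at least 50% with a set share of replicates each reaching 50%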;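 further: 0% = median of the neutral control wells and 100% = twice that signal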
# HIF act = HIF pathway transcriptional activators, primary screen, cell-based, U2OS HRE-luciferase, luminescence; U2OS HRE-luciferase reporter; normalized: DMSO 0%, desferrioxamine 100%; activation, % at 7.5 µM (by protocol); hit rate 0.32% among 300,000; AID 1910, 2009;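 active means mean activation of at least 10% of the iron chelator positive control signal, with at least half of replicates also reaching 10%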
# HSF1 inhib = HSF1 inhibitors in luciferase reporter cells, primary screen, cell-based, NIH3T3, luminescence; activity change, negative = inhibition, % at 7.5 µM (by protocol); NIH3T3-HGL HSE-luciferase, MG132-induced, luminescence 8 h; stronger effect = lower value; hit rate 0.77% among 300,000;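 active means more than half of replicate wells show activity change below -50%, luminescence cut by over half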;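 further: luciferase reports HSF-1 transcriptional activity via heat shock element; 0% = median of DMSO wells and -100% = zero luminescence signal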
# T cruzi repl = inhibitors of intracellular T. cruzi growth, primary screen, luminescence, NIH3T3 host cells; inhibition, % (concentration not given with the values); T. cruzi beta-gal in NIH3T3, 90 h; hit rate 1.4% among 300,000;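 active means mean inhibition across valid replicates above about 55%, limit read from the data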;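 further: signal also drops with host cell toxicity which is not excluded here; 0% = plate median of DMSO wells and 100% = zero luminescence signal; higher percent means less beta-gal luminescence so fewer parasites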
#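 assay system = mouse NIH/3T3 fibroblasts infected with β-gal-expressing T. cruzi Tulahuen C4 | input = 5,000 NIH/3T3 host cells per well | buffer or medium = DMEM plus 2% FBS | timing = 3 h host attachment, then at least 90 h co-culture | measured by = GalScreen luminescence, 60 min | evaluation = luminescence reflecting intracellular parasite burden, expressed as percent inhibition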
# Calb FLC = C. albicans growth inhibition with fluconazole, primary screen, CaCi-2 strain, Alamar Blue fluorescence; C. albicans CaCi-2 + fluconazole, 48 h; growth inhibition, % (no concentration beside the values); hit rate 0.57% among 300,000; AID 1979, 2009;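 active means growth inhibition above about 58% in most replicates, limit read from the data, passing the limit was not always enough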;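 further: all wells also contain fluconazole at 8 µg/ml as a sub-toxic cotreatment; 0% = median of DMSO wells and 100% = median of geldanamycin control wells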
# The depositor's hits bear a star; ? = inconclusive; . = not tested or not shown.
SMILES,HSF1 activator,HIF act,HSF1 inhib,T cruzi repl,Calb FLC
O=C(COC(=O)c1cccc(Br)c1)NCCC1=CCCCC1,5,-1,-4,-24,4
Fc1ccc(N2CCN(C3=Nc4cccc5cccc3c45)CC2)cc1,-8,2,-9,64*,-2
CCc1ccc(OCCCCN(C)Cc2ccccc2)cc1,11,-1,-1,55*,-1
O=[N+]([O-])c1ccccc1N/N=C/c1ccc2c(c1)OCO2,65*,1,44,-5,-16
COc1ccc(CCNC(=O)N[C@@H](Cc2ccccc2)C(=O)O)cc1,7,-6,7,-10,-11
Cc1ccc2c(c1)N(C(=O)CCC(=O)NCCCN1CCC(Cc3ccccc3)CC1)CCO2,-1,-1,4,-10,2
Cc1nn(Cc2ccc(F)cc2)c(Cl)c1/C=N/NC(=O)c1ccccc1,4,1,5,66*,?
CCOC(=O)c1cc(-c2ccc(OC)cc2)n(CCC(=O)NC2CCN(Cc3ccccc3)CC2)c1C,18,0,3,45,5
CCCCN(CC)CCNC(=S)Nc1ccc2nc(N3CCN(C)CC3)cc(C)c2c1,-6,-13,-8,64*,-3
Cc1ccc(NC(=O)CSc2ncccn2)cc1S(=O)(=O)N1CCCCC1,-16,-1,-14,4,3
O=C(Nc1ccc(N2CCN(C(=O)c3ccco3)CC2)c(Cl)c1)c1cc2ccccc2o1,-73,1,-74*,55*,19
Cc1nn(C)cc1S(=O)(=O)Nc1ccc2c(c1)OCCO2,-69,-1,-63*,0,0
COc1ccc(-c2cc(C(F)(F)F)c(C#N)c(SCC(=O)Nc3nc(C)co3)n2)cc1,-10,2,3,-10,-22
O=C(Nc1nnc(-c2ccco2)o1)c1cccc(Cl)c1,-8,0,-13,52,87*
CCOC(=O)c1[nH]c2ccc(OC)cc2c1NC(=O)c1ccccc1C(=O)O,28,3,15,15,4
O=C(CCl)N(CCc1ccccc1)CCc1ccccc1,-2,0,-3,56*,-12
COC(=O)C1=C(CN2CCCc3ccccc32)NC(=O)NC1c1ccc(F)cc1 (stereo not given),-74,.,-71*,4,0
COc1ccc2oc(-c3ccc(C)c(NC(=O)c4ccc(N5CCOCC5)c([N+](=O)[O-])c4)c3)nc2c1,81*,2,45,15,4
OC(COC(c1ccc(Cl)cc1)c1ccc(Cl)cc1)CN1CCc2ccccc2C1 (stereo not given),5,0,4,62*,-1
O=[N+]([O-])c1ccc2nc(-c3ccncc3)[nH]c2c1,5,2,-4,-11,-9
CN(C)c1ccc(NC(=O)Nc2csc3ccccc23)cc1,-48,2,-39,30,-8
COC(=O)c1ccc(COn2nnc3ccccc32)cc1,59*,2,41,14,-5
CC(=O)c1ccc(N(C(=O)c2csnn2)C(C(=O)NC(C)(C)C)c2cccs2)cc1 (stereo not given),1,35*,-1,-6,-3
Cc1cccc(NC(=O)CSc2nnc(-c3ccco3)c(-c3ccco3)n2)c1C,89*,0,57,19,2
CCN1CCN(c2nc(-c3ccccc3)nc3ccccc23)CC1,-3,0,-4,-2,-6
SMILES,HSF1 activator,HIF act,HSF1 inhib,T cruzi repl,Calb FLC
Cc1nn2c(nc(N3CCCCC3)c3ccccc32)c1C=O,-28,-1,-20,15,33
Cc1ccc(/C=C/C(=O)Nc2ccc(S(=O)(=O)Nc3ncccn3)cc2)cc1,11,0,-6,0,5
CCOc1ccc(NC(=O)c2cn(-c3ccc(OCC)cc3)c(=O)c3cc(OC)c(OC)cc23)cc1,-18,-1,-5,?,86*
COc1ccc(C2c3ccc4ccccc4c3Oc3ncn(CCCO)c(=N)c32)cc1 (stereo not given),26,0,4,27,27
O=C(NCc1ccco1)c1sc(=S)n2c1[nH]c(=O)c1ccccc12,8,0,16,-19,93*
COC(=O)C(Cc1c[nH]c2ccccc12)N1CCS(=O)(=O)CC1 (stereo not given),-13,0,5,5,-4
